Measured values as given in ChEMBL document CHEMBL1123878, “Potential antitumor agents. 50. In vivo solid-tumor activity of derivatives of N-[2-(dimethylamino)ethyl]acridine-4-carboxamide” (J Med Chem, 1987).

What was measured:
[1] = Lipophilicity index (Rm) (HPLC); assay type: physicochemical
[2] = tested on: Lewis lung carcinoma cell line; assay: (§1) Percentage increase in life span of tumor bearing animals compared to non treated, tumor-bearing controls when treated at the optimal dose of 20 mg/kg/day intraperitoneally; assay type: functional; details: Mus musculus, ip, route intraperitoneal
P388 = assay: as §1; assay type: functional; details: Mus musculus, P388, ip; route intraperitoneal
L1210 = assay: Inhibition murine leukemia L1210 cell growth in culture; assay type: functional, cell-based; details: Mus musculus
Outline: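 IC50 is the drug concentration, in nM, that inhibits growth of the cultured cell line by 50%.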

Compound: CN(C)CCNC(=O)c1cccc2cc3cccc(Cl)c3nc12.Cl.Cl
- Rm [1]: -0.21
- ILS at 20 mg/kg/day [2]: 92%
- ILS at 20 mg/kg/day (P388): 91%
- IC50 (L1210): 6.9 nM
